Laboratory results: ChEMBL document CHEMBL4428069, “Parallel inhibition of amino acid efflux and growth of erythrocytic Plasmodium falciparum by mefloquine and non-piperidine analogs: Implication for the mechanism of antimalarial action” (Bioorg Med Chem Lett, 2016)
The source made the active and inactive calls. No cut-off for these calls is given here.

Tests used:
Plasmodium falciparum [1] = experiment: Antimalarial activity against chloroquine/mefloquine-sensitive Plasmodium falciparum 3D7 infected-erythrocytes assessed as parasite growth inhibition after 48 to 54 hrs by SYBR green 1-based replication method; format: functional, organism-based
Procedure, shortened: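 Chloroquine- and mefloquine-sensitive 3D7 strain; growth inhibition measured with a SYBR Green I-based replication assay. IC50 reported as mean and standard deviation of three independent experiments.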

Plasmodium falciparum [2] = experiment: Antimalarial activity against trophozoite stage of Plasmodium falciparum 3D7 infected-erythrocytes assessed as reduction in Leu efflux after 4 hrs by UPLC method; format: functional, organism-based; settings: 3D7, 4 h
Procedure, shortened: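 Trophozoite-stage 3D7-infected erythrocytes at 2% hematocrit and 10% parasitemia, cultured in medium lacking Leu and Val with D-norvaline as internal standard. Full concentration–response up to 1000 nM with a 4 h endpoint. Leu in the recovered conditioned medium quantified by UPLC (AccQ-Tag). Mean and standard deviation of three independent experiments.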

Plasmodium falciparum [3] = experiment: Antimalarial activity against chloroquine-resistant, mefloquine-sensitive Plasmodium falciparum W2 assessed as parasite growth inhibition by [3H]hypoxanthine incorporation assay
Plasmodium falciparum [4] = experiment: Antimalarial activity against trophozoite stage of Plasmodium falciparum 3D7 infected-erythrocytes assessed as inhibition of Leu efflux at 160 nM after 60 mins by UPLC method; format: functional; settings: 3D7, 4 h, in the assay text read “after 4 hrs” for “after 60 mins”
Procedure, shortened: (§1)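 Time course on 3D7-infected erythrocytes in medium lacking Leu and Val, with D-norvaline as internal standard. Exposure to 160 nM or DMSO, with conditioned medium sampled from 0 to 240 min. Leu in the medium measured by UPLC (AccQ-Tag), with a hyperbolic fit of the treated data. Points are the average of two technical replicates.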

Plasmodium falciparum [5] = experiment: Antimalarial activity against mefloquine-sensitive Plasmodium falciparum 3D7 infected-erythrocytes assessed as parasite growth inhibition after 48 hrs by sandwich ELISA; format: functional; settings: 3D7, 48 h
Plasmodium falciparum [6] = experiment: Antimalarial activity against trophozoite stage of Plasmodium falciparum 3D7 infected-erythrocytes assessed as reduction in Leu efflux at 160 nM after 120 mins by UPLC method; format: functional, organism-based; procedure, shortened: as §1

IC50 (Plasmodium falciparum [2]) | Structure (SMILES) | IC50 (Plasmodium falciparum [1]) | IC90 (Plasmodium falciparum [3]) | inhibition at 0.16 µM (Plasmodium falciparum [4]) | IC90 (Plasmodium falciparum [5]) | Activity (Plasmodium falciparum [6])
14 nM | CC(C)NCC(O)c1cc(C(F)(F)F)nc2c(C(F)(F)F)cccc12 (stereo not given) | 7.4 nM | 13 nM |  |  | 
10 nM | CCCNCC(O)c1cc(C(F)(F)F)nc2c(C(F)(F)F)cccc12 (stereo not given) | 4.2 nM | 1 nM |  |  | 
22 nM | O[C@@H](c1cc(C(F)(F)F)nc2c(C(F)(F)F)cccc12)[C@H]1CCCCN1 [(S,R)-MEFLOQUINE] | 9.1 nM | 16 nM | 70% | 146 nM | Active
9 nM | CCCCNCC(O)c1cc(C(F)(F)F)nc2c(C(F)(F)F)cccc12 (stereo not given) | 4.9 nM | 5 nM |  |  | 
590 nM | CC(C)N(CC(O)c1cc(C(F)(F)F)nc2c(C(F)(F)F)cccc12)C(C)C (stereo not given) | 350 nM | 12 nM |  |  | 
210 nM | OC(CNCCC1CCCC1)c1cc(C(F)(F)F)nc2c(C(F)(F)F)cccc12 (stereo not given) | 120 nM |  |  |  | 
13 nM | OC(CNCCc1ccccc1)c1cc(C(F)(F)F)nc2c(C(F)(F)F)cccc12 (stereo not given) | 8.5 nM | 11 nM |  |  | 
> 1000 nM | O=C1C(O)=C([C@H]2CC[C@H](c3ccc(Cl)cc3)CC2)C(=O)c2ccccc21 [ATOVAQUONE] | 0.6 nM |  |  |  | 
22000 nM | CCOCC(O)c1cc(C(F)(F)F)nc2c(C(F)(F)F)cccc12 (stereo not given) | 22000 nM |  |  |  | 
500 nM | OCCNCC(O)c1cc(C(F)(F)F)nc2c(C(F)(F)F)cccc12 (stereo not given) | 340 nM | 710 nM |  |  | 
> 1000 nM | CC1(C)N=C(N)N=C(N)N1OCCCOc1cc(Cl)c(Cl)cc1Cl |  |  |  |  | 
320 nM | CN(C)CCNCC(O)c1cc(C(F)(F)F)nc2c(C(F)(F)F)cccc12 (stereo not given) | 240 nM | 1300 nM |  |  | 
9.7 nM | OC(CNC1CCCCC1)c1cc(C(F)(F)F)nc2c(C(F)(F)F)cccc12 (stereo not given) | 3.8 nM | 6 nM |  |  | 
15 nM | OC(CNC12CC3CC(CC(C3)C1)C2)c1cc(C(F)(F)F)nc2c(C(F)(F)F)cccc12 (stereo not given) | 5.9 nM |  |  |  | 
9.3 nM | CCCN(CCC)CC(O)c1cc(C(F)(F)F)nc2c(C(F)(F)F)cccc12 (stereo not given) | 4.7 nM |  |  |  | 
51 nM | C#CCCNCC(O)c1cc(C(F)(F)F)nc2c(C(F)(F)F)cccc12 (stereo not given) | 34 nM |  |  |  | 
180 nM | CCCCN(CCCN)CC(O)c1cc(C(F)(F)F)nc2c(C(F)(F)F)cccc12 (stereo not given) | 49 nM |  |  |  | 
140 nM | C#CCNCC(O)c1cc(C(F)(F)F)nc2c(C(F)(F)F)cccc12 (stereo not given) | 110 nM | 1400 nM |  |  | 
5000 nM | NCCCNCC(O)c1cc(C(F)(F)F)nc2c(C(F)(F)F)cccc12 (stereo not given) | 1600 nM |  |  |  | 
360 nM | C#CCCN(CCCN)CC(O)c1cc(C(F)(F)F)nc2c(C(F)(F)F)cccc12 (stereo not given) | 140 nM |  |  |  | 
2600 nM | OC(CNc1ccccc1)c1cc(C(F)(F)F)nc2c(C(F)(F)F)cccc12 (stereo not given) | 2000 nM | 1200 nM |  |  | 
